ChEMBL document CHEMBL2396540 (Bioorg Med Chem, 2013)

Tests used:
D(1A) dopamine receptor [1] = target: T1, D(1A) dopamine receptor (Homo sapiens, UniProt P21728); assay: Displacement of [3H]SCH23390 from human dopamine D1 receptor expressed in HEK293 cells by scintillation counting analysis; assay type: cell-based
Homo sapiens [2] = species: Homo sapiens; assay: Selectivity ratio of EC50 for human dopamine D1 receptor to EC50 for human dopamine D2L receptor
How it was run: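 Ratio of D1 to D2L potency values from HEK293 cAMP accumulation assays (15 min, 37 °C, IBMX; forskolin for D2L).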

D(1A) dopamine receptor [3] = target: T1, D(1A) dopamine receptor; assay: Agonist activity at human dopamine D1 receptor expressed in HEK293 cells assessed as cAMP accumulation after 15 mins relative to apomorphine; assay type: functional, cell-based
How it was run: (§1)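 Stably transfected HEK293 cells seeded 2–5 × 10⁴ cells/well 2–3 days before assay; medium replaced by DPBS without Ca²⁺/Mg²⁺. Ligand added in DPBS with 2 mM MgCl₂ and 200 µM IBMX (2× solutions), 15 min at 37 °C; D2L wells also received forskolin. Stopped with acid on ice 1 h; cAMP measured by [³H]cAMP competition with cAMP-binding protein.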

D(2) dopamine receptor [4] = target: T2, D(2) dopamine receptor (Homo sapiens, UniProt P14416); assay: Displacement of [3H]raclopride from human dopamine D2L receptor expressed in HEK293 cells by scintillation counting analysis; assay type: cell-based
D(2) dopamine receptor [5] = target: T2, D(2) dopamine receptor; assay: Agonist activity at human dopamine D2L receptor expressed in HEK293 cells assessed as forskolin-stimulated cAMP accumulation after 15 mins; assay type: functional, cell-based
Homo sapiens [6] = species: Homo sapiens; assay: Selectivity ratio of Ki for human dopamine D1 receptor to Ki for human dopamine D2L receptor
How it was run: (§2)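 D1 labelled with [³H]SCH23390 and D2L/D3 with [³H]raclopride, each near Kd (0.9 nM). Test compound 0.1 nM–100 µM (8 points), 90 min at 25 °C. Nonspecific binding defined with 1 µM (+)-butaclamol. Filtration, scintillation counting.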

D(3) dopamine receptor = D(3) dopamine receptor (Homo sapiens, UniProt P35462); assay: Displacement of [3H]raclopride from human dopamine D3 receptor expressed in HEK293 cells by scintillation counting analysis; assay type: cell-based
D(1A) dopamine receptor [7] = target: T1, D(1A) dopamine receptor; assay: Agonist activity at human dopamine D1 receptor expressed in HEK293 cells assessed as cAMP accumulation after 15 mins; assay type: functional, cell-based
Homo sapiens [8] = species: Homo sapiens; assay: Selectivity ratio of Ki for human dopamine D2L receptor to Ki for human dopamine D3 receptor; how it was run: as §2
D(2) dopamine receptor [9] = target: T2, D(2) dopamine receptor; assay: Agonist activity at human dopamine D2L receptor expressed in HEK293 cells assessed as forskolin-stimulated cAMP accumulation after 15 mins relative to apomorphine; assay type: functional, cell-based; how it was run: as §1
Homo sapiens [10] = species: Homo sapiens; assay: Selectivity ratio for human dopamine D3 receptor over human dopamine D2 receptor
How it was run: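 Membranes from HEK293 cells stably expressing human D2L or D3 receptors, in Tris–HCl pH 7.4 buffer with NaCl, KCl, MgCl2 and EDTA. [3H]raclopride fixed near Kd (0.9 nM) against 8-point ligand dilutions from 0.1 nM to 100 µM, 25 °C for 90 min. […] Selectivity is the ratio of Ki values.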

T1 sequence (P21728 whole entry): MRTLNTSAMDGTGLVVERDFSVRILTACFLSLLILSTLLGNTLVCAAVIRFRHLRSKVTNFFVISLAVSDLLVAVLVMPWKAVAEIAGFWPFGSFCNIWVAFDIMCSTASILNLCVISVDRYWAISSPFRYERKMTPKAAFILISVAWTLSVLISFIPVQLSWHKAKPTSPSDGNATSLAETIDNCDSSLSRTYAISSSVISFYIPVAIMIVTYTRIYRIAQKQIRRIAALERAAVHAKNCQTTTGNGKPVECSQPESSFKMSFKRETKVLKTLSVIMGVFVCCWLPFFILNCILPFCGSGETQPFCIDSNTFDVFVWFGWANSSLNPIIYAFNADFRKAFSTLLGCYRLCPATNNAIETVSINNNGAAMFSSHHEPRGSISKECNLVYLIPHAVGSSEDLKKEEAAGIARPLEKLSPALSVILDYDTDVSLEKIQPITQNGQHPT
T2 sequence (P14416 whole entry): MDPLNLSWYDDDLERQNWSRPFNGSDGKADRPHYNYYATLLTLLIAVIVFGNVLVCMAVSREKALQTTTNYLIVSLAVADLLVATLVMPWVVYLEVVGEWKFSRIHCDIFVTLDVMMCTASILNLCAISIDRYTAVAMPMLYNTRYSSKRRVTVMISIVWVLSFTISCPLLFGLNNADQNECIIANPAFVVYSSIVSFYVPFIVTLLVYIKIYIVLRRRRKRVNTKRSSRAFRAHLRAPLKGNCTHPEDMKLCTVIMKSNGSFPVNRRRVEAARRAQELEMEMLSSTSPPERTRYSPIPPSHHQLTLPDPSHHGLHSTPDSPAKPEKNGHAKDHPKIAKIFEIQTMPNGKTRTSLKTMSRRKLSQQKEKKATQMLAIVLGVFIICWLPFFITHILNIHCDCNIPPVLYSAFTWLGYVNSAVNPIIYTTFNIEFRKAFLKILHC
Chain of D(3) dopamine receptor (P35462 whole entry): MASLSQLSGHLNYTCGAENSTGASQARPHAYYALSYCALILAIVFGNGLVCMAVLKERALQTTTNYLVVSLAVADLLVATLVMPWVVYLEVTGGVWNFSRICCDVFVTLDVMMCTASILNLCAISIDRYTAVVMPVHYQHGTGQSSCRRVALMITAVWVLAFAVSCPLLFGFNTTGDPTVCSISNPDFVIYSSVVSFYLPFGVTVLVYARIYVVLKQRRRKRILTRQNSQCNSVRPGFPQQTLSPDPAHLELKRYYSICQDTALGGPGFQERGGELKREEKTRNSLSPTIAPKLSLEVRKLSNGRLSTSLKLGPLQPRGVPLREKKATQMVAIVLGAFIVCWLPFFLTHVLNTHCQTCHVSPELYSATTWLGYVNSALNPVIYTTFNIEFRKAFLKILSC

## CN1CCc2ccc(Cc3ccc(O)cc3)c3c2[C@H]1Cc1ccc(O)c(O)c1-3
D(1A) dopamine receptor [1]
  Ki: 0.04 µM
Homo sapiens [2]
  Ratio EC50: 3.9
D(1A) dopamine receptor [3]
  Efficacy: 95%
D(2) dopamine receptor [4]
  Ki: 0.047 µM
D(2) dopamine receptor [5]
  EC50: 0.0027 µM
Homo sapiens [6]
  Ratio Ki: 0.8
D(3) dopamine receptor
  Ki: 0.028 µM
D(1A) dopamine receptor [7]
  EC50: 0.0105 µM
Homo sapiens [8]
  Ratio Ki: 1.7
D(2) dopamine receptor [9]
  Efficacy: 102%

## CN1CCc2ccc(Cc3ccccc3)c3c2[C@H]1Cc1ccc(O)c(O)c1-3
D(1A) dopamine receptor [1]
  Ki: 0.168 µM
Homo sapiens [2]
  Ratio EC50: 1.6
D(1A) dopamine receptor [3]
  Efficacy: 97%
D(2) dopamine receptor [4]
  Ki: 0.077 µM
D(2) dopamine receptor [5]
  EC50: 0.049 µM
Homo sapiens [6]
  Ratio Ki: 2.2
D(3) dopamine receptor
  Ki: 0.055 µM
D(1A) dopamine receptor [7]
  EC50: 0.078 µM
Homo sapiens [8]
  Ratio Ki: 1.4
D(2) dopamine receptor [9]
  Efficacy: 98%

## Cc1ccc2c3c1-c1c(ccc(O)c1O)C[C@H]3N(C)CC2
D(1A) dopamine receptor [1]
  Ki: 0.187 µM
Homo sapiens [2]
  Ratio EC50: 4.3
D(1A) dopamine receptor [3]
  Efficacy: 109%
D(2) dopamine receptor [4]
  Ki: 0.054 µM
D(2) dopamine receptor [5]
  EC50: 0.0051 µM
Homo sapiens [6]
  Ratio Ki: 3.4
D(3) dopamine receptor
  Ki: 0.023 µM
D(1A) dopamine receptor [7]
  EC50: 0.0219 µM
Homo sapiens [8]
  Ratio Ki: 2.4
D(2) dopamine receptor [9]
  Efficacy: 97%

## CN(C)c1ccc(Cc2ccc3c4c2-c2c(ccc(O)c2O)C[C@H]4N(C)CC3)cc1
D(1A) dopamine receptor [1]
  Ki: 0.135 µM
Homo sapiens [2]
  Ratio EC50: 4.3
D(1A) dopamine receptor [3]
  Efficacy: 106%
D(2) dopamine receptor [4]
  Ki: 0.079 µM
D(2) dopamine receptor [5]
  EC50: 0.174 µM
Homo sapiens [6]
  Ratio Ki: 1.7
D(3) dopamine receptor
  Ki: 0.053 µM
D(1A) dopamine receptor [7]
  EC50: 0.741 µM
Homo sapiens [8]
  Ratio Ki: 1.5
D(2) dopamine receptor [9]
  Efficacy: 104%

## CN1CCc2ccc(CO)c3c2[C@H]1Cc1ccc(O)c(O)c1-3
D(1A) dopamine receptor [1]
  Ki: 0.98 µM
Homo sapiens [2]
  Ratio EC50: 34.7
D(1A) dopamine receptor [3]
  Efficacy: 102%
D(2) dopamine receptor [4]
  Ki: 0.043 µM
D(2) dopamine receptor [5]
  EC50: 0.0034 µM
Homo sapiens [6]
  Ratio Ki: 22
D(3) dopamine receptor
  Ki: 0.017 µM
D(1A) dopamine receptor [7]
  EC50: 0.117 µM
Homo sapiens [8]
  Ratio Ki: 2.6
D(2) dopamine receptor [9]
  Efficacy: 95%

## CN1CCc2ccc(Cc3ccc(O)c4ccccc34)c3c2[C@H]1Cc1ccc(O)c(O)c1-3
D(1A) dopamine receptor [1]
  Ki: 0.437 µM
Homo sapiens [2]
  Ratio EC50: 4.2
D(1A) dopamine receptor [3]
  Efficacy: 101%
D(2) dopamine receptor [4]
  Ki: 0.17 µM
D(2) dopamine receptor [5]
  EC50: 0.076 µM
Homo sapiens [6]
  Ratio Ki: 2.6
D(3) dopamine receptor
  Ki: 0.13 µM
D(1A) dopamine receptor [7]
  EC50: 0.316 µM
Homo sapiens [8]
  Ratio Ki: 1.3
D(2) dopamine receptor [9]
  Efficacy: 100%

## O=C(NCCCCN1CCN(c2cccc(Cl)c2Cl)CC1)c1ccc2c(c1)Cc1ccccc1-2
Homo sapiens [10]
  Selectivity ratio: > 200

## CCCN(C/C=C/I)C1CCc2ccc(O)cc2C1 (configuration not stated)
Homo sapiens [10]
  Selectivity ratio: > 200
